In the library only some 1.4% were active in any assay of this set; here they are far more common.
NR2E3 ag-1: agonists of human NR2E3 nuclear receptor; Q9Y5X4; CHO-S Gal4-NCOR/VP16-NR2E3 two-hybrid, luciferase; inhibition of corepressor binding, % at 3.98 µM; hit rate 0.35% among 360,000;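 active = inhibition above the mean of all tested compounds plus 3 SD, cut at about 70% in these data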;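 also: 0% = DMSO with NR2E3 transfected cells and 100% = cells lacking NR2E3 construct; higher means lower luciferase signal from less NR2E3 corepressor binding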
NR1D1 modulator: modulates human Rev-erb alpha binding to DNA; Rev-erbα–FITC-DNA binding, fluorescence polarization, 90 min; hit rate 0.79% among 370,000; activity, % at 10 µM;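 active = activity above about 14%, limit read from the data; passing the limit was not always enough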;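 also: 0% = DMSO wells with 35 nM protein and 100% = DMSO wells with 750 nM protein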
Target sequence (P20393 whole entry, looked up): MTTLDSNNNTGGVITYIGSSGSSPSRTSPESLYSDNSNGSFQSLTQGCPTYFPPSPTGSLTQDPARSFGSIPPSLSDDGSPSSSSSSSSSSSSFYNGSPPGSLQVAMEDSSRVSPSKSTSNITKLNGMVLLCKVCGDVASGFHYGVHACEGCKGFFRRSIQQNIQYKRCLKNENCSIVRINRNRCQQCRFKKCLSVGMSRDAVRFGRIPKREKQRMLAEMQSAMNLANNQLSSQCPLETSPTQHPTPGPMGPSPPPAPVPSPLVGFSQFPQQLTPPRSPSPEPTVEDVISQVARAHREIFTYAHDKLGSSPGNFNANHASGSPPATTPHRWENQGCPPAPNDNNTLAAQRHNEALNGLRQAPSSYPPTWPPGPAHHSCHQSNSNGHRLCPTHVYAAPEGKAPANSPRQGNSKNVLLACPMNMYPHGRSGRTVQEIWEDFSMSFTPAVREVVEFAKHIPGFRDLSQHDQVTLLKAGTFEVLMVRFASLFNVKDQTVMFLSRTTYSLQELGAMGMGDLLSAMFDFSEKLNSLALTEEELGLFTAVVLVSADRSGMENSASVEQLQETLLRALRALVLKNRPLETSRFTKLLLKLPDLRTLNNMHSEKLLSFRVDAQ
PG9 Ab binder: small molecules binding HIV-1 gp120 antibody PG9. inhibition, % at 6.7 µM. hit rate 0.43% among 360,000. AID 624416. TR-FRET gp120-PG9 antibody binding; in the data active = inhibition above about 8.5%
NR2E3 ag-2: NR2E3 (human) agonism; Q9Y5X4; AID 2300; GST-NR2E3/biotin-RetCOR TR-FRET, 1536-well; hit rate 0.12% among 320,000; inhibition of corepressor binding, % at 4.78 µM;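 active = percent inhibition above the cutoff of mean plus 3 SD of all tested compounds, set per screening campaign, cut at about 20% in these data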;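 also: 0% = DMSO wells and 100% = biotin wells as full block of FRET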
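Material: NR2E3–RetCOR corepressor complex / Incubation: Compound–protein incubation for 5 h at 4 °C / Dosing: compound at 4.8 µM, single dose / Detection: time-resolved FRET / Benchmarks: high control biotin, low control 0.6% DMSO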
NR2E3 ag conf: confirmation of human NR2E3 agonists; inhibition, % at 3.98 µM; shares compounds with NR2E3 ag-1; hit rate 51% among 2,300; CHO-S mammalian two-hybrid NR2E3-NCOR, luciferase luminescence;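 active = average inhibition above a cutoff equal to the mean inhibition of all tested compounds plus one SD, cut at about 70% in these data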;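 also: 0% = DMSO in NR2E3 cells and 100% = DMSO in cells lacking NR2E3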
GAL4-VP16 luc: reduces GAL4-VP16 reporter signal in NR2E3 counterscreen; hit rate 29% among 2,300; inhibition, % at 3.98 µM; shares compounds with NR2E3 ag-1; CHO-S GAL4-VP16 luciferase reporter, luminescence; AID 624379;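 active = mean inhibition above a cutoff equal to the average over all tested compounds plus one standard deviation, cut at about 70% in these data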;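 also: luciferase from a UAS reporter driven by GAL4-VP16 transactivation; 0% = DMSO with VP16-transfected cells and 100% = DMSO with cells lacking VP16; higher means less reporter light so more repression of VP16 activity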
An asterisk follows results filed as active; nt = no result shown.

SMILES | NR2E3 ag-1 | NR1D1 modulator | PG9 Ab binder | NR2E3 ag-2 | NR2E3 ag conf | GAL4-VP16 luc
CC(C)c1ccc(/C=C(\c2nc3ccccc3[nH]2)S(=O)(=O)c2ccccc2)cc1 | 100* | -5 | -1 | -2 | 97* | 7
COc1cnc(-c2ccccn2)nc1Sc1ccc(F)cc1 | 67 | -1 | -2 | 2 | 29 | -8
Cc1cc(NC2CCCCC2)nc(NCc2ccccc2)n1 | 75* | -6 | -2 | 2 | 92* | 76*
CCOC(=O)CC[C@@H]1CC[C@]2(CCCN(C(=O)C3CCCCC3)C2)O1 | nt | 0 | nt | nt | nt | nt
CN(c1ccc(F)cc1)S(=O)(=O)c1ccc(Cl)c(C(=O)Nc2ccncc2)c1 | 87* | 7 | 1 | 5 | 54 | 60
CCCOc1ccc(S(=O)(=O)NCc2ccc(OC)cc2)cc1 | 50 | 4 | -1 | 1 | 63 | 49
CCOCCCNC(=O)CSCc1nc(-c2ccc(SC)cc2)oc1C | 81* | 3 | 0 | 2 | 81* | 81*
Cc1nc(SCC(=O)Nc2cc(C)on2)c2c(=O)n(C)c(=O)n(C)c2n1 | 6 | 6 | 2 | 0 | nt | nt
C=C1C(=O)OC2C=C(CO)C3OC3C3OC3(C)CC(OC(=O)/C(=C/C)COC(C)=O)C12 (stereo unspecified) | 86* | 0 | 0 | nt | 30 | 21
CN(c1nc2ccccc2[nH]c1=O)C1CCCCC1 | 55 | 15 | 2 | 2 | 90* | 73*
O=C(CSc1ccc(-c2ccc(F)cc2)nn1)N1CCCc2ccccc21 | 58 | -2 | 0 | 1 | -7 | -26
Cn1cc(C(=O)c2ccc(Cl)cc2)cc1-c1nc2ccccc2n1C | 49 | -2 | -1 | 0 | 36 | 42
NC1=C(Br)C(=O)c2ncccc2C1=O | 99* | -12 | -6 | nt | 92* | 51
CC1(NC(=O)c2ccc(C#Cc3cccc(F)c3)cn2)COC1 | nt | -4 | nt | nt | nt | nt
O=C(CCC(=O)N1CCOc2ccccc21)NC1CCCCCC1 | -36 | 0 | 0 | 3 | nt | nt
COC1=C(OC)C(=O)C(Sc2ccc3ccccc3c2)=CC1=O | 84* | 0 | -1 | nt | 94* | 61
CC1=C(CC(=O)c2ccccc2)C(=O)c2ccccc2C1=O | 55 | 10 | -2 | -2 | -91 | -31
Cc1ccc(S(=O)(=O)Nc2ccccc2O)cc1 | nt | 7 | -1 | nt | nt | nt
CCc1nc2ccccc2c(C(=O)OCC(=O)C(C)(C)C)c1C | 0 | 0 | -1 | 3 | nt | nt
O=C(C1=C(O)C(=O)N(CCN2CCOCC2)C1c1ccco1)c1cc2ccccc2o1 (stereo unspecified) | -10 | 4 | 4 | 14 | nt | nt
CC(C)(O/N=C(\C(=O)N[C@@H]1C(=O)N2C(C(=O)O)=C(C[n+]3ccccc3)CSC12)c1csc(N)n1)C(=O)O (stereo partly specified) | nt | 1 | nt | nt | nt | nt
C=CCC1(CC=C)CCCN1C(=O)c1cc(COc2ccc(C)nc2)on1 | 99* | -1 | 2 | 0 | 97* | 80*
c1nc(NC[C@@H]2CCCO2)c2cc(-c3ccc4c(c3)OCO4)ccc2n1 | nt | -3 | nt | nt | nt | nt
O=C(c1cc(COc2ccc3ncccc3c2)on1)N1CCCC1 | 84* | -5 | -1 | -1 | 80* | 61
O=C(c1cc(COc2ccc3ncccc3c2)on1)N1CCCCCC1 | 71* | -8 | 0 | -2 | 95* | 76*
CC(CCN1CCC(C(O)(c2ccccc2)c2ccccc2)CC1)Oc1cccc(F)c1 (stereo unspecified) | nt | -2 | nt | nt | nt | nt
Cc1cc(C)c(S(=O)(=O)NCc2ccncc2)c(C)c1 | 69 | 1 | 0 | -5 | 88* | 77*
COc1ccc(CNC2CCC23CCC(C)CC3)cc1OC (stereo unspecified) | nt | -8 | nt | nt | nt | nt
Cc1ccc(C)c(-n2sc3ccc(F)cc3c2=O)c1 | 63 | 2 | 0 | 1 | -18 | -17
C[C@H](O)[C@@H]1CN2CCc3c([nH]c4c(-c5ccc6c(c5)OCO6)cccc34)[C@@H]2C[C@@H]1N(C)C(=O)NC1CCCCC1 | nt | 3 | nt | nt | nt | nt

From PubChem
